≈ marks a conversion by molar mass, not a printed value. Calls of active or inactive are those of the source. The calls are words filed in the database; no cut-off is given here.

One assay concerns Mycobacterium tuberculosis. Nature of the assay: Antibacterial activity against Mycobacterium tuberculosis H37Rv at 32 ug/ml […] by agar dilution method.
Settings: not given
Format: functional, organism-based.
For `O=C1O[C@@H](CNS(=O)(=O)c2cccc(Cl)c2)CN1c1ccc(N2CCOCC2)c(F)c1`, the outcome was inactive.

On to `CC(=O)c1ccc(S(=O)(=O)NC[C@H]2CN(c3ccc(N4CCOCC4)c(F)c3)C(=O)O2)cc1`, for which the outcome was inactive.

Turning to `CC(=O)c1ccc(S(=O)(=O)NC[C@H]2CN(c3ccc(N4CCSCC4)c(F)c3)C(=O)O2)cc1`, the outcome was inactive.

Take `O=C1O[C@@H](CNS(=O)(=O)c2ccc(F)c(Cl)c2)CN1c1ccc(N2CCSCC2)c(F)c1`: the result was inactive.

For another assay, the system named is Micrococcus luteus. Nature of the assay: Antibacterial activity against Micrococcus luteus MTCC 2470 after 24 hrs by agar dilution method. Format: functional. The conditions noted are these: MTCC 2470, 24 h.
`O=C1O[C@@H](CNS(=O)(=O)c2cccc(Cl)c2)CN1c1ccc(N2CCOCC2)c(F)c1` displayed an MIC of 8 µg/mL (≈ 17 µM).

`CC(=O)c1ccc(S(=O)(=O)NC[C@H]2CN(c3ccc(N4CCOCC4)c(F)c3)C(=O)O2)cc1` came in with an MIC of 6 µg/mL (≈ 12.6 µM).

A further assay deals with Staphylococcus. As to the kind of experiment: Antibacterial activity against Staphylococcus MLS-16 MTCC 2940 after 24 hrs by agar dilution method. The assay is classed as functional. The conditions noted are these: MLS-16 MTCC 2940, 24 h.
Take `O=C1O[C@@H](CNS(=O)(=O)c2cccc(Cl)c2)CN1c1ccc(N2CCOCC2)c(F)c1`: the MIC came to 6 µg/mL (≈ 12.8 µM).

Compound `CC(=O)c1ccc(S(=O)(=O)NC[C@H]2CN(c3ccc(N4CCOCC4)c(F)c3)C(=O)O2)cc1` had an MIC of 6 µg/mL (≈ 12.6 µM).

In the case of `CC(=O)c1ccc(S(=O)(=O)NC[C@H]2CN(c3ccc(N4CCSCC4)c(F)c3)C(=O)O2)cc1`, the MIC was found to be 8 µg/mL (≈ 16.2 µM).

In turn, `O=C1O[C@@H](CNS(=O)(=O)c2ccc(F)c(Cl)c2)CN1c1ccc(N2CCSCC2)c(F)c1` yielded an MIC of 8 µg/mL (≈ 15.9 µM).

Another assay concerns Bacillus subtilis. As to the kind of experiment: Antibacterial activity against Bacillus subtilis MTCC 121 after 24 hrs by agar dilution method. Format: functional. The conditions noted are these: MTCC 121, 24 h.
As to `O=C1O[C@@H](CNS(=O)(=O)c2cccc(Cl)c2)CN1c1ccc(N2CCOCC2)c(F)c1`, 6 µg/mL (≈ 12.8 µM) was the least that counted as inhibitory (MIC).

`CC(=O)c1ccc(S(=O)(=O)NC[C@H]2CN(c3ccc(N4CCOCC4)c(F)c3)C(=O)O2)cc1` yielded a minimum inhibitory concentration (MIC) of 6 µg/mL (≈ 12.6 µM).

Compound `CC(=O)c1ccc(S(=O)(=O)NC[C@H]2CN(c3ccc(N4CCSCC4)c(F)c3)C(=O)O2)cc1` had a minimal inhibitory concentration (MIC) of 10 µg/mL (≈ 20.3 µM).

With `O=C1O[C@@H](CNS(=O)(=O)c2ccc(F)c(Cl)c2)CN1c1ccc(N2CCSCC2)c(F)c1`, 10 µg/mL (≈ 19.8 µM) was the least that counted as inhibitory (MIC).

In a further assay the test system is Candida albicans. As to the kind of experiment: Antifungal activity against Candida albicans MTCC 3017 at 20 ug/ml after 24 hrs by disk diffusion method. Format: functional. The conditions noted are these: MTCC 3017, 24 h, read-out: IZ.
For the compound `OC(Cn1cncn1)(Cn1cncn1)c1ccc(F)cc1F` [FLUCONAZOLE], the zone of inhibition at 20 µg/mL was determined as 20 mm.

A further assay has as its system Staphylococcus aureus. As to the kind of experiment: Antibacterial activity against Staphylococcus aureus MTCC 96 after 24 hrs by agar dilution method. The assay is classed as functional. Conditions: MTCC 96, 24 h.
`O=C1O[C@@H](CNS(=O)(=O)c2cccc(Cl)c2)CN1c1ccc(N2CCOCC2)c(F)c1`: the MIC stood at 6 µg/mL (≈ 12.8 µM).

In turn, `CC(=O)c1ccc(S(=O)(=O)NC[C@H]2CN(c3ccc(N4CCOCC4)c(F)c3)C(=O)O2)cc1` gave a minimal inhibitory concentration (MIC) of 6 µg/mL (≈ 12.6 µM).

`CC(=O)c1ccc(S(=O)(=O)NC[C@H]2CN(c3ccc(N4CCSCC4)c(F)c3)C(=O)O2)cc1` had an MIC of 8 µg/mL (≈ 16.2 µM).

`O=C1O[C@@H](CNS(=O)(=O)c2ccc(F)c(Cl)c2)CN1c1ccc(N2CCSCC2)c(F)c1`: the MIC was 8 µg/mL (≈ 15.9 µM).

In a further assay the test system is Raoultella planticola. Nature of the assay: Antibacterial activity against Klebsiella planticola MTCC 530 at 80 ug/ml after 24 hrs by agar dilution method. Format: functional, organism-based.
Settings: not given
Regarding `O=C1O[C@@H](CNS(=O)(=O)c2cccc(Cl)c2)CN1c1ccc(N2CCOCC2)c(F)c1`, the outcome was inactive.

Regarding `CC(=O)c1ccc(S(=O)(=O)NC[C@H]2CN(c3ccc(N4CCOCC4)c(F)c3)C(=O)O2)cc1`, the result was inactive.

Consider `CC(=O)c1ccc(S(=O)(=O)NC[C@H]2CN(c3ccc(N4CCSCC4)c(F)c3)C(=O)O2)cc1`, for which the result was inactive.

For the compound `O=C1O[C@@H](CNS(=O)(=O)c2ccc(F)c(Cl)c2)CN1c1ccc(N2CCSCC2)c(F)c1`, the outcome was inactive.

In the next assay the test system is Candida albicans. As to the kind of experiment: Antifungal activity against Candida albicans MTCC 3017 after 48 hrs by agar dilution method. Format: functional. Conditions: MTCC 3017, 48 h. In short, it runs like this: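 Same disk/dilution format as the antibacterial assay, on potato dextrose agar (39 g/L). Compounds were from DMSO stock, loaded at 1 to 80 per disk, in triplicate. Plates were incubated at 28 ± 2 °C for 48 h. MIC was the lowest amount that arrested growth. Equivalent DMSO served as solvent control.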
In the case of `O=C1O[C@@H](CNS(=O)(=O)c2cccc(Cl)c2)CN1c1ccc(N2CCOCC2)c(F)c1`, the lowest concentration to inhibit growth (MIC) was 8 µg/mL (≈ 17 µM).

In turn, `CC(=O)c1ccc(S(=O)(=O)NC[C@H]2CN(c3ccc(N4CCOCC4)c(F)c3)C(=O)O2)cc1` yielded a minimum inhibitory concentration (MIC) of 6 µg/mL (≈ 12.6 µM).

Compound `OC(Cn1cncn1)(Cn1cncn1)c1ccc(F)cc1F` [FLUCONAZOLE] displayed an MIC of 1 µg/mL (≈ 3.27 µM).

For `CC(=O)c1ccc(S(=O)(=O)NC[C@H]2CN(c3ccc(N4CCSCC4)c(F)c3)C(=O)O2)cc1`, the MIC was 20 µg/mL (≈ 40.5 µM).

Turning to `O=C1O[C@@H](CNS(=O)(=O)c2ccc(F)c(Cl)c2)CN1c1ccc(N2CCSCC2)c(F)c1`, the minimal inhibitory concentration (MIC) amounted to 20 µg/mL (≈ 39.7 µM).

Another assay deals with Escherichia coli. As to the kind of experiment: Antibacterial activity against Escherichia coli MTCC 739 at 80 ug/ml after 24 hrs by agar dilution method. The assay is classed as functional, organism-based.
Settings: not given
On to `O=C1O[C@@H](CNS(=O)(=O)c2cccc(Cl)c2)CN1c1ccc(N2CCOCC2)c(F)c1`, for which the result was inactive.

As to `CC(=O)c1ccc(S(=O)(=O)NC[C@H]2CN(c3ccc(N4CCOCC4)c(F)c3)C(=O)O2)cc1`, the result was inactive.

With `CC(=O)c1ccc(S(=O)(=O)NC[C@H]2CN(c3ccc(N4CCSCC4)c(F)c3)C(=O)O2)cc1`, the result was inactive.

Take `O=C1O[C@@H](CNS(=O)(=O)c2ccc(F)c(Cl)c2)CN1c1ccc(N2CCSCC2)c(F)c1`: the outcome was inactive.

The next assay deals with Pseudomonas aeruginosa. As to the kind of experiment: Antibacterial activity against Pseudomonas aeruginosa MTCC 2453 at 80 ug/ml after 24 hrs by agar dilution method. Format: functional, organism-based.
Settings: not given
Consider `O=C1O[C@@H](CNS(=O)(=O)c2cccc(Cl)c2)CN1c1ccc(N2CCOCC2)c(F)c1`, for which the result was inactive.

Turning to `CC(=O)c1ccc(S(=O)(=O)NC[C@H]2CN(c3ccc(N4CCOCC4)c(F)c3)C(=O)O2)cc1`, the outcome was inactive.

In the case of `CC(=O)c1ccc(S(=O)(=O)NC[C@H]2CN(c3ccc(N4CCSCC4)c(F)c3)C(=O)O2)cc1`, the result was inactive.

In the case of `O=C1O[C@@H](CNS(=O)(=O)c2ccc(F)c(Cl)c2)CN1c1ccc(N2CCSCC2)c(F)c1`, the result was inactive.

In a further assay the test system is Micrococcus luteus. Nature of the assay: Antibacterial activity against Micrococcus luteus MTCC 2470 at 80 ug/ml after 24 hrs by agar dilution method. Format: functional, organism-based.
Settings: not given
In the case of `CC(=O)c1ccc(S(=O)(=O)NC[C@H]2CN(c3ccc(N4CCSCC4)c(F)c3)C(=O)O2)cc1`, the result was inactive.

In the case of `O=C1O[C@@H](CNS(=O)(=O)c2ccc(F)c(Cl)c2)CN1c1ccc(N2CCSCC2)c(F)c1`, the result was inactive.

The values above are taken from ChEMBL document CHEMBL2331333, “Synthesis, biological evaluation of new oxazolidino-sulfonamides as potential antimicrobial agents” (2013).
